Source: PubChem BioAssay
Dynein transport: dynein cargo transport inhibition | z-score, hits read low | actives 0.47% (n = 220,000) | 3617.4 mouse cells, GR-EGFP nuclear translocation imaging; test concentration mostly 20 µM; stimulated with dexamethasone, 1 µM; active compounds read low;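 active means plate z-score of nuclear minus cytoplasmic receptor signal below a set negative limit, without overly bright fluorescence or cell loss, cut at about -3.5 in these data, passing the limit was not always enough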;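 further: z-score of nuclear minus cytoplasmic ring GR-EGFP intensity difference per well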
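Schedule: 48 h induction, then 1 h compound, then 30 min agonist, 37 °C. Buffer or medium: tetracycline-free induction medium containing charcoal-stripped FBS. Reagent: 1.0 µM final dexamethasone stimulus. Evaluation: nuclear versus cytoplasmic GR-EGFP signal, averaged per well. Signal: high-content fluorescence imaging after fixation.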
CHOP inhibitor: inhibitors of CHOP induction in ER stress response. CHO-K1 CHOP-promoter luciferase, tunicamycin-induced, 15-18 h. inhibition, % at 10 µM. actives 3.8% (n = 220,000);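 active means compounds that reduced the stress-induced luciferase reporter signal by more than about 70% of percent inhibition, limit read from the data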;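 further: 0% = tunicamycin plus vehicle and 100% = wells without tunicamycin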
T cruzi inh: T. cruzi replication inhibition. T. cruzi beta-gal in NIH3T3, luminescence, 90 h. inhibition, % (no concentration beside the values). actives 1.4% (n = 300,000);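 active means mean inhibition across valid replicates above about 55%, limit read from the data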;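 further: signal also drops with host cell toxicity which is not excluded here; 0% = plate median of DMSO wells and 100% = zero luminescence signal; higher percent means less beta-gal luminescence so fewer parasites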
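Test system: β-gal T. cruzi (Tulahuen C4) inside NIH/3T3 cells / Quantity: 5,000 cells/well / Measured by: luminescence from GalScreen with 0.05% NP40, read after 60 min / Medium: DMEM plus 2% FBS / Measure: parasite load inhibition, % / Reagent: Tulahuen C4 trypomastigotes, 5000/well / Schedule: co-culture of at least 90 h after 3 h attachment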
XBP1 UPR activ: adaptive UPR (XBP1) activation | CHO-XBP1 luciferase reporter, IRE1-XBP1 UPR activation, luminescence; percent of tunicamycin response, DMSO as zero | actives 0.33% (n = 330,000) | activation, % at 20 µM;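 active means versus positive control, 20 µM dose yields 30% or more activation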;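 further: 100% = tunicamycin at 10 µg/mL and 0% = DMSO only wells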
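Signal: luciferase luminescence; Assay system: CHO-XBP1 luciferase reporter cells; Amount: one thousand reporter cells per well; Dosing: 20 µM single concentration, DMSO 1%; Benchmarks: high control tunicamycin 10 µg/mL final, low control DMSO vehicle only; Schedule: 6 h compound exposure at 37 °C, 5% CO2; Evaluation: percent activation relative to tunicamycin reference.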
CHOP UPR activ: apoptotic UPR (CHOP) activation. activation, % at 10 µM. CHO-CHOP luciferase reporter, luminescence; percent of tunicamycin response over DMSO baseline. actives 0.34% (n = 330,000);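 active means at 10 µM dose, activation of 40% or more, normalized to positive control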;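 further: 100% = tunicamycin at 10 µg/mL and 0% = DMSO alone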
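Assay system: CHO-CHOP cells, stable luciferase reporter of PERK-eIF2a-CHOP signalling / Buffer or medium: F12 plus 10% serum / Compound dosing: one dose, 10 µM in 0.5% DMSO / Times: 6 h compound treatment, 37 °C / Technique: luciferase luminescence / Read-out: % reporter activation, DMSO baseline versus tunicamycin full activation / Benchmarks: tunicamycin and DMSO controls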
L major viab: reduces viability of Leishmania major promastigotes; resazurin fluorescence viability; inhibition, % at 10 µM; actives 9% (n = 200,000); in the data active means inhibition above about 50%;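 further: promastigotes grown with compound for 44 hours at 28 °C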
Starred values were filed as active, the others as inactive; . = not tested or not shown. This excerpt belongs to a sample that is enriched for hits.

SMILES	Dynein transport	CHOP inhibitor	T cruzi inh	XBP1 UPR activ	CHOP UPR activ	L major viab
CC(OC(=O)/C=C/c1ccco1)C(=O)NC1CCCCC1C (configuration not stated)	.	.	.	2	-2	.
CCCOc1ccc(/C=N/Nc2ccccc2[N+](=O)[O-])c(O)c1	0.19	41	-2	-6	-7	-9
Cc1ccn2cc(-c3cnoc3C)nc2c1	0.48	8	12	2	2	0
N#Cc1nc(-c2ccc(OCc3ccccc3Cl)cc2)oc1NCCCn1ccnc1	-0.32	-38	37	11	4	99*
O=C(CCS(=O)(=O)c1ccc(F)cc1)Nc1nc(-c2ccncc2)cs1	.	.	-19	-7	-2	.
CCOC(=O)C1=C(COC(=O)c2ccco2)NC(=O)NC1CC (configuration not stated)	.	.	.	-2	1	.
COc1cc(OC)cc(C(=O)Nc2ccccc2-c2nnn(CC(N)=O)n2)c1	0.074	6	-6	0	-1	2
O=C(NNC(=O)c1ccc(Cl)cc1Cl)c1ccncc1	-0.5	-12	-19	0	2	-6
COc1ccc(-c2nnn(CC(=O)N(CC(=O)NC3CCCC3)Cc3cccs3)n2)cc1OC	-0.64	5	0	1	0	-3
CC(C)Cn1c(N)c(C(=O)NCC2CCCO2)c2nc3ccccc3nc21 (configuration not stated)	-0.21	23	8	0	2	59*
OCCCNc1c2ccccc2nc2ccccc12	.	.	70*	-4	-3	.
Clc1ccc(-c2cc3ccccc3[nH]2)cc1	-0.96	95*	-10	3	2	-7
O=C1NN(c2ccccc2)C(=O)/C1=C/c1ccc(Sc2cccc3ccccc23)o1	-1.2	104*	-24	3	6	38
COCC(=O)Nc1ccccc1Br	-0.36	16	-1	-2	-3	54*
Cc1nn(CC(=O)OCC(=O)Nc2c(C(C)C)cccc2C(C)C)c(C)c1[N+](=O)[O-]	0.044	16	-1	-1	4	51*
COc1ccc(C(=O)OC(C)CN2CCOCC2)cc1OC (configuration not stated)	-0.14	33	-1	-7	-3	-7
COc1ccc(CNCc2cc3c(C(C)(C)C)nn(-c4ccccc4)c3[nH]c2=O)cc1	-0.074	-8	9	3	-1	17
CCOC(=O)c1cc(-c2ccc(C)cc2)nc2nc(SC)[nH]c(=O)c12	-0.65	67	5	2	3	56*
O=C(CN1CCN(c2ccccc2O)CC1)Nc1cc([N+](=O)[O-])ccc1Cl	0.97	83*	1	-3	-2	5
O=[N+]([O-])c1ccc(NCCNS(=O)(=O)c2ccccc2)cc1	-0.21	15	-10	-2	0	-1
O=C1[C@H]2[C@@H](c3ccc(F)cc3)N3C(=O)N(c4cccc(Br)c4)C(=O)[C@@]3(Cc3ccc(Cl)cc3)[C@H]2C(=O)N1C1CCCCC1	.	.	41	1	2	.
CCn1c(=O)[nH]c2cc(C(=O)Nc3cc(C)cc(C)c3)ccc2c1=O	-0.77	89*	-19	2	1	7
NC(=O)NC(CC(=O)NCc1ccc2c(c1)OCO2)c1ccccc1Cl (configuration not stated)	.	.	-1	2	0	.
CSCCC(NC(N)=O)C(=O)Nc1cccc(S(=O)(=O)N2CCOCC2)c1 (configuration not stated)	-0.61	-9	-6	-1	1	-7
CN(CC(=O)Nc1ccc(Cl)cc1F)C1=NS(=O)(=O)c2ccccc21	.	.	.	-4	17	.
SMILES	Dynein transport	CHOP inhibitor	T cruzi inh	XBP1 UPR activ	CHOP UPR activ	L major viab
COc1cccc(CNC(=O)CCS(=O)(=O)c2ccccc2Cl)c1	.	.	.	-2	1	.
CCSc1nc(N2CCOCC2)c2c(c1C#N)CC(C)(C)N(C)C2	-1.1	10	30	0	-1	5
O=C(CCCSc1ccccc1)Nc1nc(-c2ccccn2)cs1	1.3	-44	-7	-1	0	100*
Cn1c(=O)c(=O)n(C)c2cc(S(=O)(=O)NCc3ccc(Cl)cc3)ccc21	0.47	5	-29	1	0	100*
CC(C)CC(=O)NC(NC(=S)Nc1cccc2cccnc12)C(Cl)(Cl)Cl (configuration not stated)	-0.74	45	-2	-1	-1	52*
CSc1ccc(NC(=O)Nc2cccn(Cc3ccccc3F)c2=O)cc1	-0.43	59	59*	7	5	-4
COc1ccc(C(=O)/C=C/c2ccccc2F)c(OC(=O)c2ccc([N+](=O)[O-])cc2)c1	-0.78	-23	-5	-1	1	91*
Oc1ccc(Br)cc1/C=N/NC(=S)NCCc1ccccc1	.	.	-25	0	1	.
COc1ccc(OC)c2sc(N(CCCN(C)C)C(=O)CCS(=O)(=O)c3ccccc3)nc12	.	.	59*	-10	-9	.
C(=N\Nc1nc2ccccc2[nH]1)/c1cccs1	-0.33	-4	-2	-2	3	98*
Oc1ccc2ccccc2c1C=Nc1ccc(Cl)cn1	0.66	-7	5	-3	0	-9
CCOc1cc(NC(=S)Nc2ccccc2OC)c(OCC)cc1NC(=O)c1ccccc1C	0.96	6	6	-3	-1	97*
COc1ccc(NC(=O)CN(C)C(=O)CSCc2ccc(C)cc2)cc1	.	.	-4	0	1	.
CCOC(=O)C1(Cc2ccccc2)CCCN(C(=O)C=C(C)C)C1 (configuration not stated)	.	.	13	1	5	.
CC(C)CCNC(=S)Nc1ccc([N+](=O)[O-])cc1	0.091	38	9	1	0	68*
CN1CCN(c2nc(-c3ccccc3O)nc3ccccc23)CC1	.	.	43	1	2	.
CC(C)CCn1nnnc1CN1CCN(C(=O)c2ccco2)CC1	.	.	-14	-1	-1	.
O=C(NCc1ccccc1)C1=C[C@H](c2csc3ccccc23)C[C@H](OCc2ccc(CO)cc2)O1	0.8	29	42	-3	0	.
CC(C)NC(=S)N/N=C/c1c[nH]c2ccccc12	-0.2	9	-5	1	1	66*
CCCC(=O)Nc1cc(-c2nn(C)c(=O)c3ccccc23)ccc1N1CCCCC1	-0.58	.	29	-1	1	29
